NR2E3 ag-1: activates human NR2E3 receptor. Q9Y5X4. AID 602229. actives 0.35% (n = 360,000). inhibition of corepressor binding, % at 3.98 µM. CHO-S Gal4-NCOR/VP16-NR2E3 two-hybrid, luciferase;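 active = inhibition above the mean of all tested compounds plus 3 SD, cut at about 70% in these data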;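 note: higher means lower luciferase signal from less NR2E3 corepressor binding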
Target sequence (Q9Y5X4 whole entry, looked up, the tested form may be a part): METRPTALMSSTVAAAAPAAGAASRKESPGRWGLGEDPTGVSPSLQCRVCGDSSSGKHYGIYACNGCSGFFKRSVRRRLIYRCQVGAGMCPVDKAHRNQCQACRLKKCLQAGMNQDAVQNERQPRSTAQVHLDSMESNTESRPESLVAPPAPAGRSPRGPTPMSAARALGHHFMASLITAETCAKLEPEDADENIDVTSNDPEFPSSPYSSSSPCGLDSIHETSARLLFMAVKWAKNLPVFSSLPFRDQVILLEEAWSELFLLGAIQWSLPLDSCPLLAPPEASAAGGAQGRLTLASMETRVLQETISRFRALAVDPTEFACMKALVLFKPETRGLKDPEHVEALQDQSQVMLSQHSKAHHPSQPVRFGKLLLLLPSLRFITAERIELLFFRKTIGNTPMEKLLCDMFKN
FGF22 binding: shifts melting point of recombinant human FGF22 | recombinant FGF22 thermal shift, SYPRO orange fluorescence; percent of sucrose octasulfate shift, DMSO zero | activity (Tm shift, normalised), % at 9.99 µM | Q9HCT0 | actives 1.5% (n = 340,000);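 active = mean Tm shift, scaled 0 neutral to 100 positive control, at about 1.3% or above, every replicate too, limit read from the data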
Target sequence (Q9HCT0 whole entry, looked up): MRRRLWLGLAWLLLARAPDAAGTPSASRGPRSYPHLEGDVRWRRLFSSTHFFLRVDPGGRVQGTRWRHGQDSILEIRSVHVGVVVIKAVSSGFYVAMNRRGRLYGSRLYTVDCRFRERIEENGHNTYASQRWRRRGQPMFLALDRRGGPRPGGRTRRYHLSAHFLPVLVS
Jurkat NFkB inh: inhibitors of the PMA/ionomycin-induced NF-kB reporter in Jurkat cells; AID 435003; PMA/ionomycin-induced NF-kB luciferase reporter, luminescence; actives 0.53% (n = 330,000); inhibition, % at 4 µM; in the data active = inhibition above about 50%
NR2E3 ag-2: agonists of human nuclear receptor NR2E3 | Q9Y5X4 | GST-NR2E3/biotin-RetCOR TR-FRET, 1536-well | inhibition of corepressor binding, % at 4.78 µM | actives 0.12% (n = 320,000) | AID 2300;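 active = percent inhibition above the cutoff of mean plus 3 SD of all tested compounds, set per screening campaign, cut at about 20% in these data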
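Material – GST-tagged NR2E3 plus biotinylated RetCOR corepressor · Quantity – NR2E3 fusion 1.35 nM · Times – 5 h incubation at 4 °C · Medium – pH 7.5 Tris-based buffer · Technique – TR-FRET, Eu(K)-anti-GST donor, streptavidin-D2 acceptor, ex 340, em 617/671 nm · Benchmarks – high control biotin, low control 0.6% DMSO · Format – 1536-well plates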
miR-122 sensor: blocks miR-122 activity in Huh7 sensor cells | Huh7 miR-122 Renilla luciferase sensor, 48 h; neutral wells = 0, positive control = 100 | activation (reporter increase), % at 12.5 µM | actives 0.3% (n = 340,000) | AID 602342;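 active = mean replicate activation score at least 90 and every replicate individually at or above 90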;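 note: higher luciferase means less miR-122 activity so hits act as miR-122 inhibitors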
697 NFkB inh: inhibitors of the PMA/ionomycin-induced NF-kB reporter in 697 B cells | AID 435022 | actives 0.33% (n = 330,000) | inhibition, % at 4 µM | 697 B-cell NF-kB luciferase reporter, 16 h; in the data active = inhibition above about 35%
697 NFkB conf: inhibitors of the PMA/ionomycin-induced NF-kB reporter in 697 B cells, retest. shares compounds with 697 NFkB inh. 697 B-cell NF-kB luciferase, 16 h. inhibition, % at 4 µM. actives 35% (n = 2,000); in the data active = inhibition mostly above about 28%, no sharp cut-off; inactive = mostly below about 22%
A number is an active result; . = inactive; / = not tested or not shown. Only some compounds are listed: those with a hit (about 2.2% of all), similar ones and a draw of the others.

SMILES	NR2E3 ag-1	FGF22 binding	Jurkat NFkB inh	NR2E3 ag-2	miR-122 sensor	697 NFkB inh	697 NFkB conf
C#CCN(Cc1ccccc1)S(=O)(=O)C=C	/	.	.	.	/	36	30
C[C@@H]1CN([C@H](C)CO)C(=O)c2cccc(NC(=O)Nc3cccc4ccccc34)c2O[C@H]1CN(C)C(=O)Nc1ccc(F)cc1	/	.	/	/	.	/	/
CCNC(=O)C[C@@H]1CC[C@@H]2[C@H](COC[C@@H](O)CN2C(=O)c2ccccn2)O1	/	.	/	/	.	/	/
C/C=C/c1ccc([C@H]2[C@@H](CO)N(C(C)=O)[C@H]2CNC(=O)c2ccccc2)cc1	/	.	/	/	.	/	/
COC(=O)[C@@]12OC[C@]34[C@H]([C@@H](O)[C@@H]1O)[C@@]1(C)C(=O)C(O[C@@H]5OC(CO)[C@@H](O)[C@@H](O)[C@@H]5O)=C[C@@H](C)[C@@H]1C[C@H]3OC(=O)[C@H](OC(=O)/C=C(\C)C(C)(C)OC(C)=O)[C@@H]24 (stereo not given in full)	/	/	.	.	/	44	80
Cc1ccc(-c2nn3c(C)nnc3c3ccccc23)cc1S(=O)(=O)NCCN1CCOCC1	.	/	.	.	198	53	30
Cc1cccc(C(=O)Nc2ccn(C)n2)c1	.	.	.	/	/	.	/
CCOC(=O)N=Nc1c(O)n(CC(=O)OC)c2ccccc12	.	/	.	.	.	.	/
C[C@@H]1CN([C@H](C)CO)C(=O)c2cc(NC(=O)Nc3ccc(C(F)(F)F)cc3)ccc2O[C@@H](C)CCCCO[C@@H]1CN(C)S(=O)(=O)c1cccs1	/	.	/	/	.	/	/
CNC[C@@H]1Oc2ccc(NS(=O)(=O)c3ccc(Cl)cc3)cc2C(=O)N([C@H](C)CO)C[C@H]1C	/	.	/	/	.	/	/
COc1cc(-c2cc(=O)c3c(O)c(OC)c(OC)c(OC)c3o2)cc(OC)c1OC	.	.	.	.	.	39	38
CC1CCC(C(O)(C(=O)c2ccccc2)c2ccccc2)C(=O)C1 (stereo not given)	.	.	/	/	.	/	/
Cc1ccc(OCCCC(=O)Nc2nc3ccccc3[nH]2)cc1	.	.	.	.	/	.	/
CCOC(=O)N1CCC(NC(=O)c2cc3c(-c4ccc(OC)c(OC)c4)nn(C)c3s2)CC1	.	/	.	.	.	41	.
COCC(=O)Nc1cc(C(=O)NCCc2ccccc2)ccc1Cl	.	.	.	.	.	.	/
CO[C@H]1CN(C)C(=O)c2cc(NC(=O)c3cc(C)on3)ccc2OC[C@@H](C)N(CC2CC2)C[C@H]1C	/	.	/	/	/	/	/
C#CCn1c(S(=O)(=O)Cc2ccccc2Cl)nc(-c2ccccc2)c1-c1ccccc1	.	/	.	.	.	.	/
COC(=O)[C@H](C)NC(=O)Nc1cccc(C(F)(F)F)c1	.	/	.	.	.	35.6	.
CCCCN1C(=O)C(CC(=O)NCCCN(C)C)CC(C(=O)N(C(C)C)C(C)C)=C1C (stereo not given)	.	.	/	/	/	/	/
CCOC(=O)/C=C(\C)Sc1cc(=O)oc2ccccc12	.	/	.	.	.	36	28
COc1ccc(Cl)cc1NC(=O)CSc1nc2sccc2c(=O)[nH]1	.	.	.	.	/	.	/
CNc1cc([N+](=O)[O-])ccc1N/C=C/C(=O)c1cccs1	.	/	.	.	.	.	/
O=C(Nc1ccc(-c2nc3ccccc3s2)cc1)C1=COCCO1	.	/	.	.	.	.	.
COc1ccc(S(=O)(=O)N(C)C[C@@H]2Oc3ccc(NC(=O)Nc4ccc(F)cc4)cc3C(=O)N([C@@H](C)CO)C[C@H]2C)cc1	/	.	/	/	.	/	/
COc1ccc(S(=O)(=O)N[C@H]2CC[C@@H](CC(=O)NCCc3ccncc3)O[C@H]2CO)cc1	/	.	/	/	/	/	/
SMILES	NR2E3 ag-1	FGF22 binding	Jurkat NFkB inh	NR2E3 ag-2	miR-122 sensor	697 NFkB inh	697 NFkB conf
COc1ccc(-c2ccc3c(c2)O[C@@H](CN(C)C(C)=O)[C@H](C)CN([C@H](C)CO)S3(=O)=O)cc1	/	.	/	/	.	/	/
Cc1ccc(N2C(=O)c3ccccc3NC2c2ccccc2O)cc1 (stereo not given)	.	.	.	.	.	.	.
Cc1[nH]oc(=O)c1N=Nc1c(Cl)cccc1Cl	.	/	.	.	/	.	/
COc1ccc(S(=O)(=O)Nc2ccccc2C(F)(F)F)cc1	.	/	.	.	.	.	/
CCOC(=O)Cc1ccc(NC(=O)c2ccc(C(C)(C)C)cc2)cc1	.	/	.	.	.	90	64
C=CCOc1ccc(NC(=O)C(=O)NCCCn2ccnc2)cc1	.	/	.	.	.	46	34
Cc1ccc(S(=O)(=O)N2CCN(c3ccnc4cc(Cl)ccc34)CC2)cc1	.	.	.	.	/	.	/
C[C@H]1CN([C@@H](C)CO)C(=O)c2cc(C#Cc3ccncc3)cnc2O[C@H]1CN(C)Cc1ccncc1	/	/	/	/	.	/	/
COc1ccc(N=Nc2ccc3ccccc3c2)c(O)c1	.	.	.	.	/	.	.
Cc1ccc(OCC(=O)N/N=C\c2ccc(O)c([N+](=O)[O-])c2)c([N+](=O)[O-])c1	.	.	.	.	/	.	/
S=C(c1ccc(-c2ccccc2)cc1)N1CCOCC1	.	.	.	.	.	55	.
C[C@@H]1CN([C@H](C)CO)S(=O)(=O)c2ccc(-c3cccc(C#N)c3)cc2O[C@H]1CN(C)Cc1cccc(F)c1	/	.	/	/	.	/	/
Cc1cc(Cl)c(S(=O)(=O)N2CCCC2)cc1OCC(=O)NC1CCCCC1	.	/	.	.	.	.	/
C[C@H]1CN([C@@H](C)CO)C(=O)Cc2cc(NS(=O)(=O)c3ccccc3)ccc2O[C@H]1CN(C)S(=O)(=O)c1ccccc1	/	.	/	/	.	/	/
CCC(=O)Nc1ccc2c(c1)OC[C@H](C)N(C(=O)c1cccnc1)C[C@@H](C)[C@@H](OC)CN(C)C2=O	/	.	/	/	/	/	/
CCCOc1ccc(C(=O)NCCCn2ccnc2)cc1	.	/	.	.	.	.	/
Cc1ccc(Nc2nc(N3CCOCC3)nc(N3CCOCC3)n2)cc1C	.	.	.	.	.	55	47
O=C(CCNC(=O)c1ccc(Br)cc1)NC1CCCc2ccccc21 (stereo not given)	.	.	.	.	.	.	.

From PubChem
